According to ChEMBL document CHEMBL4480457, “Dihydrophenanthrenes from Juncus effusus as Inhibitors of OAT1 and OAT3” (J Nat Prod, 2019):
One block for each molecule: values may come before it.

Key:
[1] = target: T1, OAT1 (SLC22A6) (Homo sapiens, UniProt Q4U2R8); assay: Inhibition of OAT1 (unknown origin) expressed in HEK293 cells assessed as reduction in 6-CF uptake at 50 uM measured after 5 mins by fluorescence assay relative to control; type: cell-based; conditions: HEK293 cells expressing OAT1, probe 6-CF
T1 sequence (Q4U2R8 whole entry): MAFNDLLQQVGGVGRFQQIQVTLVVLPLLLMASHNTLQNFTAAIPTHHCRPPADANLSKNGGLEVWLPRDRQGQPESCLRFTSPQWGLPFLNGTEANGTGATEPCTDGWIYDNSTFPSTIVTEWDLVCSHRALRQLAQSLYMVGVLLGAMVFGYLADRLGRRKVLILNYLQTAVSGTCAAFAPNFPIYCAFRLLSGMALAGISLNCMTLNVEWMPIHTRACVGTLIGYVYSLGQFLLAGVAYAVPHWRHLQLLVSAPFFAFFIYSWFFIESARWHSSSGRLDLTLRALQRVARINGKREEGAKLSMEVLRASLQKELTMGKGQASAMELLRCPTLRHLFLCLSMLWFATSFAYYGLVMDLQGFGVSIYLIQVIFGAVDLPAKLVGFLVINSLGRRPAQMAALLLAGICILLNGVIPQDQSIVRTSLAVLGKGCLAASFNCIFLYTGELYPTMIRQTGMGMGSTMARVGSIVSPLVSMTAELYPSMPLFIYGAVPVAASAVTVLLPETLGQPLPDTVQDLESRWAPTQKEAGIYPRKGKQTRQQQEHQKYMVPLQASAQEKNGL
Procedure, shortened: (§1)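 Transfected HEK293 cells stably expressing OAT1 or OAT3, maintained under hygromycin B selection, were seeded on poly-D-lysine plates and grown 24 h. Cells preincubated 5 min at 37 °C in Hepes uptake buffer (pH 7.2), then exposed 5 min to 4 μM 6-CF with compound at 50 μM. Ice-cold stop, PBS wash, Triton lysis. Fluorescence read at 485/528 nm, normalized to BCA protein, in triplicate.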

[2] = target: T2, Organic anion transporter 3 (Homo sapiens, UniProt Q8TCC7); assay: Inhibition of OAT3 (unknown origin) expressed in HEK293 cells assessed as reduction in 6-CF uptake measured after 5 mins by fluorescence assay; type: cell-based; conditions: for inhibition (INH): human, hek293, 5 min
T2 sequence (Q8TCC7 whole entry): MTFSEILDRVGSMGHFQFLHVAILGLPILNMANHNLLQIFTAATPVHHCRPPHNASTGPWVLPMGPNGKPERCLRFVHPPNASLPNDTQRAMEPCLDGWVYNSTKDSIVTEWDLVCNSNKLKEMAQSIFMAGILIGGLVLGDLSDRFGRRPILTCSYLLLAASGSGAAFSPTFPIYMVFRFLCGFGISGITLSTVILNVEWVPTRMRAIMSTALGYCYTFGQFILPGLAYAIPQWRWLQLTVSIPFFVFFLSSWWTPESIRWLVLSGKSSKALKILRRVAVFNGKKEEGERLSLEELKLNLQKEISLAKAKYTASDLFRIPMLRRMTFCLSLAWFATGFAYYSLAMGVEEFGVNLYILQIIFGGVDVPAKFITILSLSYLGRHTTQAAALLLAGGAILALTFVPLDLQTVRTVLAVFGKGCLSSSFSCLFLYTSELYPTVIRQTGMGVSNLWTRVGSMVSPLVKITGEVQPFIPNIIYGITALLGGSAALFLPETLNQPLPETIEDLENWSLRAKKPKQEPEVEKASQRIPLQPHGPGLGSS
Procedure, shortened: (§2)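 Uptake of 4 μM 6-CF measured over 5 min in stable OAT1- or OAT3-HEK293 cells, in pH 7.2 Hepes buffer at 37 °C with serial dilutions of compound. Lysate fluorescence (485/528 nm) normalized to protein, triplicate. IC50 obtained by nonlinear regression, reported as mean ± SEM.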

[3] = target: T3, OAT3 (Homo sapiens, UniProt Q8TCC7); assay: Inhibition of OAT3 (unknown origin) expressed in HEK293 cells assessed as reduction in 6-CF uptake at 50 uM measured after 5 mins by fluorescence assay relative to control; type: cell-based; conditions: HEK293 cells expressing OAT3, probe 6-CF; procedure, shortened: as §1
T3 sequence (Q8TCC7 whole entry): T2 sequence (Q8TCC7 whole entry)

[4] = test system: Rattus norvegicus; assay: In vivo inhibition of OAT1 and OAT3 in Wistar rat assesed as increase in furosemide AUC (0 to t) at 20 mg/kg, po administered via gavage pretreated for 5 mins followed by furosemide addition and measured within 10 mins by HPLC analysis; type: functional; parameters: scale not given: the % may be the effect or the level left
Procedure, shortened: (§3)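 Rats (5 per group) fasted 12 h, then pretreated by oral gavage with test agent in 40% PEG-400 or vehicle. After 5 min, furosemide 10 mg/kg in saline given by tail vein injection. Orbital sinus blood taken at 2–120 min. Plasma extracted with MeCN containing warfarin internal standard. Furosemide quantified by C18 HPLC with UV detection at 280 nm. AUC0−t calculated.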

[5] = test system: Rattus norvegicus; assay: In vivo inhibition of OAT1 and OAT3 in Wistar rat assesed as increase in furosemide AUC (0 to t) at 10 mg/kg, po administered via gavage pretreated for 5 mins followed by furosemide addition and measured within 10 mins by HPLC analysis; type: functional; parameters: scale not given: the % may be the effect or the level left; conditions: in the assay text read “at 20 mg/kg” for “at 10 mg/kg”; procedure, shortened: as §3
[6] = Toxicity in Wistar rat at 20 mg/kg, po administered via gavage; type: organism-based; conditions: in vivo
Procedure, shortened: (§4)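 Preliminary test in fasted rats: single oral gavage dose in 40% PEG-400, observed for toxic response.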

[7] = test system: Rattus norvegicus; assay: In vivo inhibition of OAT1 and OAT3 in Wistar rat assesed as increase in furosemide AUC (0 to t) at 20 mg/kg, po administered via gavage pretreated for 5 mins followed by furosemide addition and measured within 90 mins by HPLC analysis; type: functional; parameters: scale not given: the % may be the effect or the level left; procedure, shortened: as §3
[8] = test system: Rattus norvegicus; assay: In vivo inhibition of OAT1 and OAT3 in Wistar rat assesed as increase in furosemide AUC (0 to t) at 10 mg/kg, po administered via gavage pretreated for 5 mins followed by furosemide addition and measured within 90 mins by HPLC analysis; type: functional; parameters: scale not given: the % may be the effect or the level left; procedure, shortened: as §3
[9] = test system: Rattus norvegicus; assay: In vivo inhibition of OAT1 and OAT3 in Wistar rat assesed as increase in furosemide AUC (0 to t) at 20 mg/kg, po administered via gavage pretreated for 5 mins followed by furosemide addition and measured within 30 mins by HPLC analysis; type: functional; parameters: scale not given: the % may be the effect or the level left; procedure, shortened: as §3
[10] = target: T4, Solute carrier family 22 member 6 (Homo sapiens, UniProt Q4U2R8); assay: Inhibition of OAT1 (unknown origin) expressed in HEK293 cells assessed as reduction in 6-CF uptake measured after 5 mins by fluorescence assay; type: cell-based; conditions: for inhibition (INH): human, hek293, 5 min; procedure, shortened: as §2
T4 sequence (Q4U2R8 whole entry): T1 sequence (Q4U2R8 whole entry)

[11] = test system: Rattus norvegicus; assay: In vivo inhibition of OAT1 and OAT3 in Wistar rat assesed as increase in furosemide AUC (0 to t) at 10 mg/kg, po administered via gavage pretreated for 5 mins followed by furosemide addition and measured within 30 mins by HPLC analysis; type: functional; parameters: scale not given: the % may be the effect or the level left; conditions: in the assay text read “at 20 mg/kg” for “at 10 mg/kg”; procedure, shortened: as §3
[12] = Toxicity in Wistar rat at 10 mg/kg, po administered via gavage; type: organism-based; conditions: in vivo; procedure, shortened: as §4

SMILES: C=Cc1cc(C(=O)O)cc2c1CCc1c-2ccc(O)c1C
inhibition at 5 min, 50 µM [1]: < 50%
IC50 [2]: 2800 nM
inhibition (INH) [2]: Dose-dependent effect
inhibition at 5 min, 50 µM [3]: > 50%

SMILES: C=Cc1cc2c(cc1C(=O)O)CCc1c-2ccc(O)c1C
Activity [4]: 70%
Activity [5]: 70%
Activity [6]: Non-Toxic
inhibition at 5 min, 50 µM [1]: > 50%
Activity [7]: 66%
Activity [8]: 66%
Activity [9]: 62%
IC50 [10]: 8.4 µM
inhibition (INH) [10]: Dose-dependent effect
IC50 [2]: 1300 nM
inhibition (INH) [2]: Dose-dependent effect
Activity [11]: 62%
inhibition at 5 min, 50 µM [3]: > 50%

SMILES: C=Cc1c(C(=O)O)ccc2c1CCc1c-2ccc(O)c1C
inhibition at 5 min, 50 µM [1]: > 50%
IC50 [10]: 18.3 µM
IC50 [2]: 1100 nM
inhibition (INH) [2]: Dose-dependent effect
inhibition at 5 min, 50 µM [3]: > 50%

SMILES: C=Cc1cc(C(=O)O)cc2c1-c1ccc(O)c(C)c1CC2
inhibition at 5 min, 50 µM [1]: > 50%
IC50 [10]: 4.4 µM
inhibition (INH) [10]: Dose-dependent effect
IC50 [2]: 1100 nM
inhibition (INH) [2]: Dose-dependent effect
inhibition at 5 min, 50 µM [3]: > 50%

SMILES: COc1cc(C(=O)c2ccc(O)c(OC)c2)ccc1O
inhibition at 5 min, 50 µM [1]: > 50%
IC50 [10]: 3.5 µM
inhibition (INH) [10]: Dose-dependent effect
IC50 [2]: 2300 nM
inhibition (INH) [2]: Dose-dependent effect
inhibition at 5 min, 50 µM [3]: > 50%

SMILES: CCCN(CCC)S(=O)(=O)c1ccc(C(=O)O)cc1 [PROBENECID]
Activity [12]: Non-Toxic

Now from value to molecule:

inhibition at 5 min, 50 µM [1]: > 50%
IC50 [10]: 23.3 µM
IC50 [2]: 22700 nM
inhibition at 5 min, 50 µM [3]: > 50%
SMILES: C=Cc1cc(O)cc2c1-c1ccc(O)c(C)c1CC2 [EFFUSOL]

inhibition at 5 min, 50 µM [1]: > 50%
IC50 [10]: 43.1 µM
IC50 [2]: 8300 nM
inhibition (INH) [2]: Dose-dependent effect
inhibition at 5 min, 50 µM [3]: > 50%
SMILES: COC(C)c1cc(O)cc2c1-c1ccc(O)c(C)c1CC2 (racemic)

inhibition at 5 min, 50 µM [1]: < 50%
IC50 [2]: 6500 nM
inhibition (INH) [2]: Dose-dependent effect
inhibition at 5 min, 50 µM [3]: > 50%
SMILES: C=Cc1c(C)c(O)cc2c1-c1ccc(O)c(C)c1CC2
